Measured values taken from ChEMBL document CHEMBL4765328 (Eur J Med Chem, 2020).
The source made the active and inactive calls. No cut-off for these calls is given here.

Legend:
[1] = Antitumor activity mouse E0771 cells implanted in C57BL/6 mouse assessed as reduction tumor mass at 15 mg/kg, ip administered every other day relative to control; type: functional, EO771; parameters: scale not given: the % may be the effect or the level left
Summary of the method: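 Seven-week-old female C57BL/6 mice received 4 x 10^5 E0771 cells orthotopically in the mammary fat pad and were randomized once tumors were palpable. Dosing was ip every other day at 5 or 15 mg/kg, with DMSO vehicle in 100 µL. Caliper volume was V=(D×d²)/2, and tumor weight was taken at endpoint; n=5/group. Analysis used two-way ANOVA with Bonferroni.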

[2] = system: HL-60; test: Potency index, ratio […] for human HL-60 cells assessed as inhibition of cell growth; type: functional
[3] = system: HeLa; test: Induction of cell cycle arrest in human HeLa cells assessed as accumulation at G2/M phase at 10 nM after 24 hrs by PI staining based flow cytometric analysis; type: functional
Summary of the method: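 HeLa cells treated 24 h, then fixed in cold 70% ethanol. They were lysed with 0.1% Triton X-100 plus RNase A and stained with PI for flow cytometric DNA content. Means ± SEM of two independent experiments.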

[4] = system: HT-29; test: Antiproliferative activity against human HT-29 cells assessed as inhibition of cell growth; type: functional, cell-based
Summary of the method: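 Growth inhibition of cancer cell lines read from dose-response curves; IC50 as mean ± SEM of at least three independent experiments.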

[5] = system: HeLa; test: Induction of apoptosis in human HeLa cells assessed as increase in bcl-2 phosphorylation at 10 nM after 48 hrs by Western blot analysis; type: functional, cell-based
Summary of the method: (§1)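 HeLa cells treated 24 or 48 h, then washed in cold PBS and lysed in 0.1% Triton X-100/RNase A at 0 °C. Lysates were cleared at 15,000 x g. 10 µg protein was run on SDS-PAGE and blotted to PVDF, blocked in 5% BSA, and probed 2 h at room temperature with primary antibodies. HRP secondary and ECL detection followed; β-actin reprobe served as loading control.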

[6] = system: HeLa; test: Induction of mitochondrial membrane potential loss in human HeLa cells assessed as cells with polarized mitochondrial membrane at 10 nM after 24 hrs by JC-1 dye-based flow cytometric analysis (reference value: 94.3 %); type: functional
[7] = system: SEM cells; test: Potency index, ratio of CA-4 IC50 to compound IC50 for human SEM cells assessed as inhibition of cell growth; type: functional
[8] = organism: Bos taurus; test: Inhibition of [3H]colchicine binding to bovine brain tubulin at 5 uM relative to control
Summary of the method: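 [3H]colchicine binding to purified tubulin, with tubulin at 0.5 µM and colchicine at 5 µM. Compounds tested at 5 and 0.5 µM. CA-4 was run in contemporaneous experiments for comparison.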

[9] = system: HeLa; test: Induction of microtubule network depolymerization in human HeLa cells assessed as appearance of disorganised microtubules at 100 nM after 24 hrs by immunofluorescence staining based confocal microscopic analysis; type: cell-based
Summary of the method: (§2)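 HeLa cells treated 24 h at 10, 50 or 100 nM. They were then fixed in cold 4% formaldehyde for 15 min and stained with anti-β-tubulin for 2 h at room temperature. Alexa 488 secondary and DAPI counterstain followed; imaged by confocal microscopy at 20X.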

[10] = system: HeLa; test: Induction of apoptosis in human HeLa cells assessed as increase in cleavage of caspase 9 at 10 nM after 24 hrs by Western blot analysis; type: functional, cell-based; summary of the method: as §1
[11] = system: HeLa; test: Induction of apoptosis in human HeLa cells assessed as necrotic cells at 10 nM measured after 48 hrs by Annexin V-FITC/propidium iodide staining based flow cytometry (reference value: 2.26 %); type: functional
[12] = system: HeLa; test: Induction of apoptosis in human HeLa cells assessed as necrotic cells at 10 nM measured after 24 hrs by Annexin V-FITC/propidium iodide staining based flow cytometry (reference value: 2.26 %); type: functional
[13] = system: HeLa; test: Induction of microtubule network depolymerization in human HeLa cells assessed as appearance of disorganised microtubules at 50 nM after 24 hrs by immunofluorescence staining based confocal microscopic analysis; type: cell-based; summary of the method: as §2
[14] = system: HeLa; test: Induction of mitochondrial membrane potential loss in human HeLa cells assessed as cells with depolarized mitochondrial membrane at 10 nM after 48 hrs by JC-1 dye-based flow cytometric analysis (reference value: 5.7 %); type: functional
[15] = system: HeLa; test: Induction of mitochondrial membrane potential loss in human HeLa cells assessed as cells with polarized mitochondrial membrane at 10 nM after 48 hrs by JC-1 dye-based flow cytometric analysis (reference value: 94.3 %); type: functional
[16] = system: HeLa; test: Downregulation of BubR1 expression in human HeLa cells at 10 nM after 24 hrs by Western blot analysis; type: functional, cell-based; summary of the method: as §1
[17] = system: HeLa; test: Induction of apoptosis in human HeLa cells assessed as early apoptotic cells at 10 nM measured after 48 hrs by Annexin V-FITC/propidium iodide staining based flow cytometry (reference value: 2.1 %); type: functional
[18] = Toxicity in C57BL/6 mouse implanted with mouse E0771 cells assessed as reduction in body weight at 15 mg/kg, ip administered every other day; type: organism-based; conditions: in vivo
Summary of the method: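 Seven-week-old female C57BL/6 mice received 4 × 10^5 E0771 cells orthotopically into the mammary fat pad. Once tumors were palpable, mice were randomized and given ip injections every other day (15 or 5 mg/kg, or vehicle DMSO; CA-4P 30 mg/kg as reference). Body weight was followed during treatment; n = 5 mice/group.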

[19] = system: HeLa; test: Induction of apoptosis in human HeLa cells assessed as viable cells at 10 nM measured after 24 hrs by Annexin V-FITC/propidium iodide staining based flow cytometry (reference value: 89.57 %); type: functional; conditions: read-out: Activity
[20] = system: HeLa; test: Downregulation of MAD-2 expression in human HeLa cells at 10 nM after 24 hrs by Western blot analysis; type: functional, cell-based; summary of the method: as §1
[21] = system: HeLa; test: Induction of apoptosis in human HeLa cells assessed as increase in bcl-2 phosphorylation at 10 nM after 24 hrs by Western blot analysis; type: functional, cell-based; summary of the method: as §1

In the case of `CCOc1ccc2c(C(=O)c3cc(OC)c(OC)c(OC)c3)c(N)oc2c1`, the Activity [1] is reported as 45.7%, the “Ratio IC50” value [2] is reported as 3 and the Activity [3] is reported as “Active”. For the same molecule, the IC50 [4] was 2.1 nM, the Activity [5] was “Active” and the Activity [6] was 75.7%. For the same molecule, the “Ratio IC50” value [7] was 16, the inhibition [8] was 99% and the Activity [9] was “Active”. For the same molecule, the Activity [10] was “Active”, the Activity [11] was 21.63% and the Activity [12] was 14.77%. For the same molecule, the Activity [13] was “Active”, the Activity [14] was 54.7% and the Activity [15] was 45.3%. The Activity [16] was “Active”, the Activity [17] was 23.53% and the Activity [18] was “Non-Toxic”. The viability at 0.01 µM [19] was 64.5%, the Activity [20] was “Active” and the Activity [21] was “Active”.
